From ChEMBL document CHEMBL1145542, “Discovery of a new class of potent, selective, and orally bioavailable CRTH2 (DP2) receptor antagonists for the treatment of allergic inflammatory diseases” (J Med Chem, 2008)
Calls of active or inactive are those of the source. No cut-off for these calls is given here.

What was measured:
[1] = molecular target: T1, Prostaglandin D2 receptor 2 (Homo sapiens) (UniProt Q9Y5Y4); assay: Inverse agonistic activity at human CRTH2 receptor expressed in CHO cell membrane by [35S]GTP-gamma-S binding assay; type: functional, cell membranes
T1 sequence (whole entry): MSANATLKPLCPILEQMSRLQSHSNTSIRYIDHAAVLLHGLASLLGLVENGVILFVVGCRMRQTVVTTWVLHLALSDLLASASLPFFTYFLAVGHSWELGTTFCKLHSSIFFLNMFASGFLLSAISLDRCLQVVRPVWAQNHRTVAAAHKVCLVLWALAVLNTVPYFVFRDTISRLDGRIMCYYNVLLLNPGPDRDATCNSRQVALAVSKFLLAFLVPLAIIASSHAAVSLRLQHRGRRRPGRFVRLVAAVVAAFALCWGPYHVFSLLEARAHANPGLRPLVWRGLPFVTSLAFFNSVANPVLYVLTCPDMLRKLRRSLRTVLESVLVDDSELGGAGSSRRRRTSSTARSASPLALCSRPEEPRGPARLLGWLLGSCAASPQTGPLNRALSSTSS
How it was run: (§1)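 [35S]GTPγS binding at 30 °C on 10 µg human CRTH2 membranes in 20 mM HEPES/KOH pH 7.4, 10 mM MgCl2, 10 µg/mL saponin, 3 µM GDP, 150 mM NaCl, 2% Me2SO. PGD2 preincubation 10 min (antagonist mode: 80 nM PGD2), then 0.15 nM [35S]GTPγS for 30 min. Nonspecific binding with 10 µM GTPγS; stopped by centrifugation, scintillation counting.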

[2] = molecular target: T2, Prostaglandin D2 receptor 2 (Homo sapiens, UniProt Q9Y5Y4); assay: Displacement of [3H]PGD2 from human CRTH2 receptor expressed in CHO cells; type: cell-based
T2 sequence (Q9Y5Y4 whole entry): T1 sequence (whole entry)
How it was run: (§2)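 Scintillation proximity competition assay: 2–5 µg human or mouse CRTH2 membranes (nitrogen-cavitation, differential centrifugation) with WGA-SPA beads and 1.5 nM [3H]PGD2 in 10 mM HEPES/KOH pH 7.4, 10 mM MnCl2, protease inhibitors, 1% Me2SO, 90 min shaking at room temperature. Nonspecific binding with 1 µM PGD2. Ki by Cheng–Prusoff, mean of ≥3 independent experiments.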

[3] = Cmax in rat at 5 mg/kg, po; type: ADME, organism-based; design: dose 5 mg/kg, route oral; conditions: in vivo
How it was run: (§3)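 Male Sprague–Dawley or Janvier rats, three per route, dosed by oral gavage or iv bolus. Serial blood drawn through an indwelling carotid catheter up to 24 h post dose. Plasma pooled by time point, analysed by LC-MS/MS; non-compartmental analysis.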

[4] = Half life in rat at 5 mg/kg, po; type: ADME, organism-based; design: dose 5 mg/kg, route oral; conditions: in vivo; how it was run: as §3
[5] = Volume of distribution at steady state in Beagle dog at 1 mg/kg, iv; type: ADME, organism-based, Canis lupus familiaris; design: dose 1 mg/kg, route intravenous; conditions: in vivo, read-out: Vdss
How it was run: (§4)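 Three male beagle dogs, crossover design; 1 mg/kg given as a solution, iv bolus and oral gavage. Serial blood sampled up to 48 h post dose. Individual plasma samples analysed by LC-MS/MS; PK parameters derived by non-compartmental analysis.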

[6] = Inhibition of prostanoid EP4 receptor
[7] = Half life in Beagle dog at 1 mg/kg, iv; type: ADME, organism-based, Canis lupus familiaris; design: dose 1 mg/kg, route intravenous; conditions: in vivo; how it was run: as §4
[8] = Volume of distribution at steady state in rat at 1 mg/kg, iv; type: ADME, organism-based; design: dose 1 mg/kg, route intravenous; conditions: in vivo, read-out: Vdss; how it was run: as §3
[9] = Intrinsic clearance per mg of protein in human liver microsomes at 3 uM; type: ADME, Microsome
How it was run: (§5)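 Rat or human liver microsomes (0.5 mg/mL final) in 0.1 M phosphate pH 7.4 with 3 µM compound (1% DMSO), preincubated at 37 °C, started with 1 mM NADPH. Quenched with cold acetonitrile at 0, 15, 30, 45 min; LC/MS-MS of compound disappearance gives intrinsic clearance.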

[10] = molecular target: T2, Prostaglandin D2 receptor 2; assay: Antagonist activity at human CRTH2 receptor expressed in CHO cell membrane by [35S]GTP-gamma-S binding assay; type: functional, cell membranes; how it was run: as §1
[11] = AUC (0 to last t) in Beagle dog at 1 mg/kg, iv; type: ADME, organism-based, Canis lupus familiaris; design: time 0 - last, dose 1 mg/kg, route intravenous; conditions: plasma; how it was run: as §4
[12] = Half life in rat at 1 mg/kg, iv; type: ADME, organism-based; design: dose 1 mg/kg, route intravenous; conditions: in vivo; how it was run: as §3
[13] = Oral bioavailability in Beagle dog at 1 mg/kg; type: ADME, organism-based, Canis lupus familiaris; conditions: in vivo; how it was run: as §4
[14] = molecular target: T3, Prostaglandin D2 receptor (Homo sapiens, UniProt Q13258); assay: Inhibition of prostaglandin D2 receptor
T3 sequence (Q13258 whole entry): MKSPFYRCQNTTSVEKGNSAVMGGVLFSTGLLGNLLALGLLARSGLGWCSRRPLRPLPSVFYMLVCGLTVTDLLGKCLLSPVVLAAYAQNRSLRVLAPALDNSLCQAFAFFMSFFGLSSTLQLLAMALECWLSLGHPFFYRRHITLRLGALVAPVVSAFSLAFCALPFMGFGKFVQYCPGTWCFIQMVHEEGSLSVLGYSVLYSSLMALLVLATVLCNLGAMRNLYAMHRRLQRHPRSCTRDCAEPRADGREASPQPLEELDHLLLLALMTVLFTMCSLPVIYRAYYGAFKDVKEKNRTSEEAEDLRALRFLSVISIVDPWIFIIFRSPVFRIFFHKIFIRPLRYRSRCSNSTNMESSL

[15] = AUC (0 to last t) in rat at 5 mg/kg, po; type: ADME, organism-based; design: time 0 - last, dose 5 mg/kg, route oral; conditions: plasma; how it was run: as §3
[16] = molecular target: Prostaglandin E2 receptor EP2 subtype (Homo sapiens, UniProt P43116); assay: Inhibition of prostanoid EP2 receptor
[17] = AUC (0 to last t) in rat at 1 mg/kg, iv; type: ADME, organism-based; design: time 0 - last, dose 1 mg/kg, route intravenous; conditions: plasma; how it was run: as §3
[18] = Oral bioavailability in rat at 5 mg/kg; type: ADME, organism-based; conditions: in vivo; how it was run: as §3
[19] = Inhibition of prostanoid EP3 receptor
[20] = molecular target: T4, Prostaglandin D2 receptor 2 (Mus musculus, UniProt Q9Z2J6); assay: Displacement of [3H]PGD2 from mouse CRTH2 receptor expressed in HEK293 cells; type: cell-based; how it was run: as §2
T4 sequence (Q9Z2J6 whole entry): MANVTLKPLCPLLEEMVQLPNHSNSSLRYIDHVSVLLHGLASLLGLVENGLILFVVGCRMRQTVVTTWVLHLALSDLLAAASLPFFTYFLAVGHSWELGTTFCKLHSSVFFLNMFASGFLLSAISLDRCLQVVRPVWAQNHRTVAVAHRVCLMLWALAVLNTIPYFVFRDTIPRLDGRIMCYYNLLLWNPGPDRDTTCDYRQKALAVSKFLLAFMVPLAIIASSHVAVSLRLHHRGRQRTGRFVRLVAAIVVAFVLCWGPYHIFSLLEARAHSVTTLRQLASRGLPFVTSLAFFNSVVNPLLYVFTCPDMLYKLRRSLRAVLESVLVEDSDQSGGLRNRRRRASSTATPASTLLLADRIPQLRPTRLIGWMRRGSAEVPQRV

[21] = Clearance in Beagle dog at 1 mg/kg, iv; type: ADME, organism-based, Canis lupus familiaris; design: dose 1 mg/kg, route intravenous; conditions: in vivo; how it was run: as §4
[22] = Apparent permeability across human Caco-2 cell membrane at 10 uM; type: ADME, cell-based
How it was run: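 Caco-2 monolayers grown 21 days on Transwell filters; TEER above 800 ohm·cm² required. 10 µM test compound in HBSS added apically (A to B) or basolaterally (B to A), 2 h at 37 °C. Both compartments sampled, analysed by LC/MS-MS.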

[23] = Intrinsic clearance per mg of protein in rat liver microsomes at 3 uM; type: ADME, Microsome; how it was run: as §5
[24] = Cmax in rat at 1 mg/kg, iv; type: ADME, organism-based; design: dose 1 mg/kg, route intravenous; conditions: in vivo; how it was run: as §3
[25] = Tmax in Beagle dog at 1 mg/kg, iv; type: ADME, organism-based, Canis lupus familiaris; design: dose 1 mg/kg, route intravenous; conditions: in vivo; how it was run: as §4
[26] = Tmax in Beagle dog at 1 mg/kg, po; conditions: in vivo
[27] = Inhibition of prostanoid FP receptor
[28] = Lipophilicity, log D of the compound; type: physicochemical; conditions: octanol/water
[29] = Tmax in rat at 1 mg/kg, iv; type: ADME, organism-based; design: dose 1 mg/kg, route intravenous; conditions: in vivo; how it was run: as §3
[30] = Clearance in rat at 1 mg/kg, iv; type: ADME, organism-based; design: dose 1 mg/kg, route intravenous; conditions: in vivo; how it was run: as §3
[31] = Tmax in rat at 5 mg/kg, po; type: ADME, organism-based; design: dose 5 mg/kg, route oral; conditions: in vivo; how it was run: as §3
[32] = AUC (0 to last t) in Beagle dog at 1 mg/kg, po; type: ADME, organism-based, Canis lupus familiaris; design: time 0 - last, dose 1 mg/kg, route oral; conditions: plasma; how it was run: as §4
[33] = Cmax in Beagle dog at 1 mg/kg, po; conditions: in vivo
[34] = Cmax in Beagle dog at 1 mg/kg, iv; type: ADME, organism-based, Canis lupus familiaris; design: dose 1 mg/kg, route intravenous; conditions: in vivo; how it was run: as §4

Chain of Prostaglandin E2 receptor EP2 subtype (P43116 whole entry): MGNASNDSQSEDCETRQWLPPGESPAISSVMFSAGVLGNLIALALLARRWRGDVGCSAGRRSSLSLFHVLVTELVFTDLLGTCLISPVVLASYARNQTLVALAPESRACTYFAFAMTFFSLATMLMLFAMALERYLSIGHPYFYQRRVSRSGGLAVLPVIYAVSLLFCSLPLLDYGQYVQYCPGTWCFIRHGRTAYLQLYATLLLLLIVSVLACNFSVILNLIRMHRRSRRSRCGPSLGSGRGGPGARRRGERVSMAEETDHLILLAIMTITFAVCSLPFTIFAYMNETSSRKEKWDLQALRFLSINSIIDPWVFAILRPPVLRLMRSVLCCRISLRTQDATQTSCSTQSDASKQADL

Row | SMILES | Ki [2] [nM] | Cmax [3] [ng/mL] | half-life [4] [h] | IC50 [6] [nM] | Vd [8] [L/kg] | microsomal CLint at 3 µM [9] [µL/min/mg] | IC50 [10] [nM] | half-life [12] [h] | IC50 [14] [nM] | AUC(0-t) [15] [ng·h/mL] | IC50 [16] [nM] | AUC(0-t) [17] [ng·h/mL] | bioavailability [18] [%] | IC50 [19] [nM] | Ki [20] [nM] | Papp at 10 µM [22] [×10⁻⁶ cm/s] | microsomal CLint at 3 µM [23] [µL/min/mg] | Cmax [24] [ng/mL] | IC50 [27] [nM] | logD [28] | further results
1 | O=C1CC2(C(=O)N1Cc1ccccc1)C(=O)N(Cc1nnn[nH]1)c1ccc(Cl)cc12 (configuration not stated) | 1540 |  |  |  |  |  |  |  |  |  |  |  |  |  |  |  |  |  |  |  | Activity [1]: Active
2 | O=C(O)CN1C(=O)[C@@]2(CC(=O)N(Cc3cc(Cl)ccc3F)C2=O)c2cc(Cl)ccc21 | 5.3 | 163 | 5.4 | > 30000 | 7 | 5 | 66 | 13 | > 30000 | 1910 | > 30000 | 1180 | 32 | > 30000 | 5 | 26.4 | 19 | 1700 | > 30000 | -0.5 | Vd [5]: 5 L/kg; half-life [7]: 3 h; AUC(0-t) [11]: 637 ng·h/mL; bioavailability [13]: 52%; clearance [21]: 33.3 mL/min/kg; Tmax [25]: 0 h; Tmax [26]: 2.67 h; Tmax [29]: 0 h; clearance [30]: 11.7 mL/min/kg; Tmax [31]: 1.5 h; AUC(0-t) [32]: 339 ng·h/mL; Cmax [33]: 68.8 ng/mL; Cmax [34]: 1950 ng/mL
3 | O=C(O)CN1C(=O)C2(CC(=O)N(Cc3cc(Cl)ccc3F)C2)c2cc(Cl)ccc21 (single isomer, unassigned; form 1) | 13 | 55 | 8 |  | 0.3 | 3 |  | 0.9 |  | 319 |  | 1390 | 5 |  | 88 | 1.8 |  | 5060 |  | -0.4 | Tmax [29]: 0 h; clearance [30]: 11.7 mL/min/kg; Tmax [31]: 1.5 h
4 | O=C(O)CN1C(=O)[C@@]2(CC(=O)N(Cc3cccc(Cl)c3)C2=O)c2cc(Cl)ccc21 | 23 |  |  | > 30000 |  | 3 | 107 |  | > 30000 |  | > 30000 |  |  | > 30000 | 33 |  | 8 |  | > 30000 | -0.4 | 
